# Data reported in PubChem BioAssay.
# Calls of active or inactive are those of the source.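 How the source made its calls, unless noted: active means NADPH fluorescence slope more negative than the mean of all samples by about 3 SD, 99.7% confidence; inactive means the rest.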
# Experiments:
# [1] = inhibitors of TNFa-induced NFkB p65 translocation, primary screen, imaging, HUVEC, MLSMR starter and 10KST1 sets (AID 438;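 active means inhibition above 20% together with a positive visual image hit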;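 further: compound added about 3h40 before a 20 min TNFalpha stimulation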;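 on inhibition: signal is the nuclear over cytoplasmic p65 intensity ratio per well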); conditions: HUVEC TNFa-induced p65 nuclear translocation; cell count: measured here: nuclei count (cytotoxicity indicator), at 2.08 µM; inhibition: at 2 µM, stronger effect = higher value, 0% TNFa-plus-vehicle, 100% no-TNFa wells
# [2] = inhibitors of E-selectin induction by TNFa, primary screen, imaging, HUVEC, immunofluorescence, MLSMR starter and 10KST1 sets (AID 487;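 active means visually confirmed hit in the image check and inhibition above 20%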;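 on inhibition: signal is fraction of cell area covered by stained E-selectin grains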;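 on nuclei count: 100% = median nuclei count of all wells on the same plate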); conditions: HUVEC TNFalpha-induced E-selectin immunofluorescence imaging, at 2 µM; inhibition: stronger effect = higher value; nuclei count: measured here: cell number, toxicity
# [3] = DUSP6 inhibitors restoring Erk phosphorylation by chemical complementation, primary imaging in DUSP6-transfected HeLa (AID 609;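 active means compounds giving at least 50% inhibition in the cell-based MKP-3 phosphatase rescue imaging test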;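 on inhibition: phospho-Erk level distribution per well compared with pooled transfected vehicle control wells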); conditions: HeLa MKP-3 transfected, phospho-Erk imaging KS statistic, at 10 µM, cells stimulated with TPA for 15 min
# [4] = target: Dual specificity protein phosphatase 6 (Homo sapiens) (UniProt Q16828); assay: as above; conditions: HeLa MKP-3 transfected, phospho-Erk imaging KS statistic; at 10 µM; stronger effect = higher value; cells stimulated with TPA for 15 min
# [5] = target: Voltage-gated potassium channel subunit beta-2 (Rattus norvegicus) (UniProt P62483); assay: KvBeta enzyme negative modulators, primary screen, biochemical, NADPH fluorescence (AID 622;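 active means fluorescence slope higher than the sample average by over 3 SD, cut at about -0.22 in these data, passing the limit was not always enough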;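 further: slope of raw intensity against log time taken from 70 to 1610 s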); conditions: recombinant KvBeta, 4-cyanobenzaldehyde reduction, at 10 µM, stronger effect = higher value
# [6] = target: Voltage-gated potassium channel subunit beta-2 (Rattus norvegicus) (UniProt P62483); assay: KvBeta positive modulators, primary screen, biochemical, NADPH fluorescence (AID 623); conditions: Recombinant KvBeta, NADPH fluorescence decrease slope, 10 min; at 10 µM; stronger effect = lower value;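 further: fluorescence intensity change per second fitted from 20 to 320 s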
# [7] = target: Alpha-2C adrenergic receptor (Homo sapiens) (UniProt P18825); assay: modulators of alpha2C/GIRK thallium flux, primary screen, cell-based, HEK293 alpha2C/GIRK1/2 (AID 624;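 active means fluorescence slope after compound addition differing from the mean of all screened samples at 99.7% confidence, in either direction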;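 further: slope of fluorescence ratio to pre-addition baseline per second over 15 to 24 s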); conditions: thallium flux BTC fluorescence, at 10 µM, actives lie on both sides
# [8] = inhibitors of larval lipid processing in zebrafish, primary screen, whole organism, PED6 fluorescence, gall bladder and intestine (AID 686;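 active means a full or partial loss of lipid-probe fluorescence in the fish gall bladder, intestine or both, judged by eye; inactive means no fluorescence loss, or compound toxic to the fish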;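 further: larvae 5 to 7 days old with five fish per well; signal comes from phospholipase A2 cleavage of quenched PED6 carried via bile; overnight exposure to compound and PED6 before scoring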); conditions: Zebrafish larvae PED6 lipid processing, fluorescence scoring; screened at 20 µM (by protocol)
# Summary of the method: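 Doses: 20 µM single dose. Test system: live zebrafish larvae aged 5-7 days, whole organism. Quantity: five larvae per well. Measured by: By-eye fluorescence microscopy. Reagent: ingested quenched lipid PED6 at 100 nM. Read-out: visual per-well fluorescence inhibition score. Times: overnight exposure of larvae to compound plus PED6.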
# [9] = inhibitors of Chlamydomonas gravitaxis, primary screen, whole organism, Chlamydomonas reinhardtii, WT vs cilia-less mutant, absorbance, 96-well (AID 463189;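 active means inhibition at or above 50% relative to wild type and mutant plate controls; inactive means inhibition below 50%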;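 further: 0% = wild type cc124 cells in DMSO and 100% = ciliumless bld1 mutant cells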); conditions: OD600 absorbance, 2 days, at 10 µM, stronger effect = higher value
# [10] = measured here: cell density z-score
# [11] = measured here: nuclear c-Myc green intensity z-score
# [12] = measured here: nuclear pErk red intensity z-score, stronger effect = higher value
# Sequence of Voltage-gated potassium channel subunit beta-2 (Rattus norvegicus) (P62483 whole entry, looked up): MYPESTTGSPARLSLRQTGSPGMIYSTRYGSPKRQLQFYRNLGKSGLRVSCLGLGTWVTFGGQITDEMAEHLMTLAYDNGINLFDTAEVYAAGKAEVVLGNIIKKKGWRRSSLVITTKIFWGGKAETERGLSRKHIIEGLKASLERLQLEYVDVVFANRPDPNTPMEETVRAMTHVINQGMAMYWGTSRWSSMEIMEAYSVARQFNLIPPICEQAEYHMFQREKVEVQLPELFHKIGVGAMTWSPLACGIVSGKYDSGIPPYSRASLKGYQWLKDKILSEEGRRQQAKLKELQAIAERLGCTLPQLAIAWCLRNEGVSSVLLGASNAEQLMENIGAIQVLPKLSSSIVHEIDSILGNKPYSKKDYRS
# Sequence of Dual specificity protein phosphatase 6 (Homo sapiens) (Q16828 whole entry, looked up): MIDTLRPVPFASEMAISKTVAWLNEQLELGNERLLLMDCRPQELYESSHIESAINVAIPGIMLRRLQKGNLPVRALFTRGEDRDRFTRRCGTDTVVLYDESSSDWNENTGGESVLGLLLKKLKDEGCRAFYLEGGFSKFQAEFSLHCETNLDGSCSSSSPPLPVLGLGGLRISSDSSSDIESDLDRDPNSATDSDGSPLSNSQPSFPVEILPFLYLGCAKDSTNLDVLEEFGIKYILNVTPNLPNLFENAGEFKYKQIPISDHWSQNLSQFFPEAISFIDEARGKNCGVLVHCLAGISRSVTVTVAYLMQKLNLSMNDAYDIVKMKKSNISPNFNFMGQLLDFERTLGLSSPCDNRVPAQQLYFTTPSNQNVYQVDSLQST
# Sequence of Alpha-2C adrenergic receptor (Homo sapiens) (P18825 whole entry, looked up): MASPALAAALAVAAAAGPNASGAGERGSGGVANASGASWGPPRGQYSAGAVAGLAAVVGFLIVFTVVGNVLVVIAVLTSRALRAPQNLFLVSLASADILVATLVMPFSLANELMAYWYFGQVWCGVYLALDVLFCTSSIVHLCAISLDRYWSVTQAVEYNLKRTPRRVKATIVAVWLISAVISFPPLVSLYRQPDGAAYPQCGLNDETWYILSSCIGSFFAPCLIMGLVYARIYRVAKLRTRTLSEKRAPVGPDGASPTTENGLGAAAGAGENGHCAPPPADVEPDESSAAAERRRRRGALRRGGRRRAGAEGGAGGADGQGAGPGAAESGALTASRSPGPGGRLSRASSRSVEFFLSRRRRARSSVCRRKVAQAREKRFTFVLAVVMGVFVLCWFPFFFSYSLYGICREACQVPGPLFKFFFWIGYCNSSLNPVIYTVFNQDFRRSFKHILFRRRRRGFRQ
SMILES,cell count [1],inhibition [1],inhibition [2],nuclei count [2] [%],"z-score [3, 10]","z-score [3, 11]","z-score [3, 12]",inhibition [4],fluorescence slope [5],NADPH fluorescence slope [6],slope [7],outcome [8],inhibition [9]
N#CC(C(=O)NC1CCCCC1)c1nc2ccccc2nc1N1CCN(c2ccccc2F)CC1 (stereo unspecified),449,6.9% (inactive),-71.6% (inactive),150,0.949,-0.507,0.00921,7.83% (inactive),-0.432 (inactive),-1.4e-05 (inactive),0.00608 (inactive),inactive,1.07% (inactive)
CCCc1[nH]nc2c1C(c1cccc(OC)c1)C(C#N)=C(N)O2 (stereo unspecified),653,-18% (inactive),32.3% (inactive),178,-0.436,-0.724,0.801,1.04% (inactive),-0.401 (inactive),-5.6e-05 (inactive),0.00438 (inactive),inactive,11.7% (inactive)
CC(C(=O)N1CCCCC1)N1C(=O)c2ccccc2C1=O (stereo unspecified),352,-17.2% (inactive),-54% (inactive),122,2.3,-0.711,-0.781,17.5% (inactive),-0.452 (inactive),-0.000116 (inactive),0.00537 (inactive),inactive,10.7% (inactive)
COC(=O)c1ccc(Oc2nc3ccccc3n3c(C)nnc23)cc1,328,-6.8% (inactive),-57.8% (inactive),74,0.524,1.04,-0.937,24.7% (inactive),-0.434 (inactive),-1.9e-05 (inactive),0.00622 (inactive),inactive,27% (inactive)
CNC(=O)c1cc2c(ccc3ccccc32)oc1=N,498,-4% (inactive),-64.4% (inactive),134,0.106,1.1,-0.558,-0.159% (inactive),-0.075 (active),-2.6e-05 (inactive),0.00187 (inactive),inactive,0.922% (inactive)
Cc1cc(C)nc(CC(N)=O)n1,623,-3.1% (inactive),3.3% (inactive),142,0.214,0.0631,0.457,6.04% (inactive),-0.508 (inactive),-4e-05 (inactive),0.0046 (inactive),inactive,14.5% (inactive)
CCOC(=O)c1c(C)[nH]sc1=S,569,-2.6% (inactive),42.2% (inactive),95.8,-1.01,0.222,0.907,9.82% (inactive),-0.335 (inactive),-1.2e-06 (inactive),0.00974 (inactive),inactive,30.1% (inactive)
CC(=O)C1=C(O)C(=O)N(Cc2cccnc2)C1c1ccccc1Cl (stereo unspecified),645,-3.5% (inactive),-41.7% (inactive),140,1.32,-1.67,-1.62,31.1% (inactive),-0.49 (inactive),-0.000254 (inactive),0.00582 (inactive),inactive,10.6% (inactive)
Cc1c(N=Cc2c(O)n(C3CCCCC3)c(=O)[nH]c2=O)c(=O)n(-c2ccccc2)n1C,671,-20.1% (inactive),-93.8% (inactive),139,-0.195,-1.05,0.314,21% (inactive),-0.396 (inactive),-3e-05 (inactive),0.00508 (inactive),active; weak signal in gallbladder and intestine,-4.72% (inactive)
CCc1cccc(CC)c1N(COC)C(=O)Cn1nnc2ccccc21,369,-11% (inactive),-230% (inactive),180,0.728,0.454,-0.0174,20.8% (inactive),-0.394 (inactive),-2.8e-05 (inactive),0.00431 (inactive),inactive,23.5% (inactive)
CCCCOc1nc2ccccc2nc1C(C#N)C(=O)NC1CCCCC1 (stereo unspecified),320,-10.2% (inactive),-124% (inactive),151,-1.21,0.194,1.47,-15.8% (inactive),-0.41 (inactive),-0.00013 (inactive),0.00654 (inactive),inactive,1.58% (inactive)
N#Cc1ccc(-c2cccnc2)nc1SCC(=O)Nc1sc2c(c1C#N)CCC2,539,-25.4% (inactive),-101% (inactive),144,0.414,0.682,0.527,-9.66% (inactive),-0.501 (inactive),-5.3e-05 (inactive),0.00453 (inactive),inactive,-0.076% (inactive)
CCCCc1c(C)nn(-c2nnc3c4ccccc4n(C)c3n2)c1C,575,-12.6% (inactive),-37.2% (inactive),161,-0.575,2.07,-0.403,7.73% (inactive),-0.48 (inactive),-5.6e-05 (inactive),0.00441 (inactive),inactive,21.4% (inactive)
COc1cc(C(=O)OCCN2CCCCC2)ccc1O,675,-2.2% (inactive),38.8% (inactive),199,-0.395,-0.645,0.828,-3.98% (inactive),-0.493 (inactive),-0.000169 (inactive),0.00513 (inactive),inactive,17.1% (inactive)
c1ccc(C2=Nn3c(nnc3-c3ccccn3)SC2)cc1,589,-10.9% (inactive),-79.3% (inactive),170,-0.434,1.46,1.25,-9.66% (inactive),-0.412 (inactive),-0.000132 (inactive),0.00684 (inactive),inactive,-6.13% (inactive)
C=CCOC(=O)C1=C(C)OC(N)=C(C#N)C1c1ccoc1 (stereo unspecified),564,2.9% (inactive),-24.3% (inactive),166,-0.735,-0.099,0.124,2.46% (inactive),-0.32 (inactive),2.2e-05 (inactive),0.00536 (inactive),inactive,26.4% (inactive)
COc1cccc(-c2nc(NCc3ccco3)c3ccccc3n2)c1O,550,3% (inactive),-7.1% (inactive),113,0.234,1.11,1.04,-10.5% (inactive),-0.282 (inactive),-1.4e-05 (inactive),0.00506 (inactive),inactive,14.5% (inactive)
COc1ccc(OC)c(NC(=O)CSc2nnc(-c3ccco3)n2-c2ccc(C(=O)O)cc2)c1,494,-27.8% (inactive),-97.7% (inactive),158,0.414,-0.401,-0.476,11.9% (inactive),-0.505 (inactive),-3.4e-05 (inactive),0.00721 (inactive),inactive,2.3% (inactive)
COCCOC(=O)c1c(C)nc(SCC(=O)Nc2ccc(C)cc2)c(C#N)c1-c1ccco1,403,0.9% (inactive),-123% (inactive),124,1.33,0.851,-1.03,-2.59% (inactive),-0.446 (inactive),-8.7e-05 (inactive),0.00716 (inactive),inactive,7.49% (inactive)
Cc1nccn1-c1cc(C(C)C)c(C#N)c2nc3ccccc3n12,468,-22.6% (inactive),-68.2% (inactive),140,1.43,-0.347,-0.664,8.31% (inactive),-0.524 (inactive),-2.8e-05 (inactive),0.0063 (inactive),inactive,23% (inactive)
CCOC(=O)C(C#N)C(Cc1ccccc1)c1ccco1 (stereo unspecified),590,-3% (inactive),-70.2% (inactive),166,1.19,-0.726,-0.042,2.46% (inactive),-0.488 (inactive),-0.000162 (inactive),0.00534 (inactive),inactive,6.44% (inactive)
N#Cc1c(N)nc(SCC(=O)NCCc2ccccc2)c(C#N)c1-c1cccs1,441,3.4% (inactive),19.3% (inactive),62.6,-1.05,-0.516,1.34,7.83% (inactive),-0.418 (inactive),-1.6e-05 (inactive),0.00734 (inactive),inactive,-7.92% (inactive)
Cn1cc(C(=O)NCN2CCCCC2)c2ccccc21,637,-1.9% (inactive),33.7% (inactive),201,0.345,-0.8,-0.0314,-5.89% (inactive),-0.45 (inactive),-0.000261 (inactive),0.00517 (inactive),inactive,-12.4% (inactive)
CCOC(=O)N1CC=C2C(C#N)=C(N)C(C#N)(C#N)[C@H](c3cccs3)[C@H]2C1,664,-14.7% (inactive),44.9% (inactive),144,0.0987,-0.332,-1.22,11% (inactive),-0.367 (inactive),-2e-05 (inactive),0.00502 (inactive),inactive,26.4% (inactive)
CSc1nnc(C)c(=O)[nH]1,627,3.2% (inactive),-23.8% (inactive),149,0.361,-1.1,-0.0421,-1.12% (inactive),-0.463 (inactive),-0.000266 (inactive),0.00552 (inactive),inactive,6% (inactive)
Cn1c(O)c(C=Nc2ccc(Cc3ccncc3)cc2)c(=O)n(C)c1=O,642,6.6% (inactive),-91% (inactive),136,-1.1,-0.451,0.687,4.25% (inactive),-0.486 (inactive),-9.5e-05 (inactive),0.00577 (inactive),inactive,-1.46% (inactive)
C=CCc1c(C)c(C#N)c2nc3ccccc3n2c1N1CCN(C)CC1,528,-23% (inactive),-93.7% (inactive),150,-0.94,-0.784,-1.36,-15% (inactive),-0.476 (inactive),-2e-05 (inactive),0.00524 (inactive),inactive,7.97% (inactive)
